These results are taken from ChEMBL document CHEMBL4477209, “Indole-2-carboxamide-based MmpL3 Inhibitors Show Exceptional Antitubercular Activity in an Animal Model of Tuberculosis Infection” (J Med Chem, 2016).

Broadly, the Cmax is the peak of the concentration-time curve.

A short description of series [1]: Mutagenicity in Salmonella typhimurium TA98. Format: toxicity. The following applies: salmonella enterica subsp. enterica serovar typhimurium.
Series [2] can be described thus: Cmax in BALB/c mouse lung at 100 mg/kg administered via oral gavage after 0.25 to 24 hrs by LC-MS analysis. Details: dose 100 mg/kg, route oral. Format: ADME, organism-based. The method, boiled down:
(§1)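 Female BALB/c mice (20 g), single oral gavage dose of 100 mg/kg. Cardiac blood and lungs taken at 0, 0.25, 0.5, 1, 2, 4, 8 and 24 h (n = 3 per time point). Plasma separated by centrifugation; lungs bead-beaten in water and supernatant recovered. Drug quantified by LC-MS/MS against an indole-2-carboxamide internal standard. Parameters derived by noncompartmental analysis.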

Series [3] in a line: AUMClast in BALB/c mouse lung at 100 mg/kg administered via oral gavage after 0.25 to 24 hrs by LC-MS analysis. Format: ADME, organism-based. The settings on record: in vivo. The method, boiled down:
as §1

Series [4] relates to Mycobacterium tuberculosis. The series is described as follows: Antimycobacterial activity against Mycobacterium tuberculosis H37Rv infected in BALB/c mouse model assessed as reduction in CFU counts in lung at 200 mg/kg administered daily via oral gavage for 5 days per week measured after 28 days post dosage relative to control. Format: functional. Summed up:
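Bactericidal-dose model in aerosol-infected BALB/c mice given 25, 50, 100 or 200 mg/kg orally in 0.5% carboxymethylcellulose in water for 4 weeks. Lung CFU compared with the count at treatment initiation; survival also recorded.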

With `C[C@@H]1[C@H]2C[C@@H](C[C@H]1NC(=O)c1cc3c(F)cc(F)cc3[nH]1)C2(C)C`, the Activity result in series [1] was “Non-Toxic”; in series [4] it was 0.6 log10CFU. This molecule showed a Cmax in series [2] of 3500 ng/g. In addition, in series [3], the AUMClast worked out at 433 hr2.ug/g.
